Active and inactive are the calls of the source. The rule behind the calls is not given here.
Key:
[1] = tested on: RAW264.7; assay: Antiinflammatory activity in TNFalpha-stimulated mouse RAW264.7 cells assessed as PGJ level at 3 uM after 20 hrs by ELISA; assay type: functional
How it was run: (§1)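 Mouse RAW264.7 macrophages were grown in DMEM with 10% FBS and passaged by scraping without trypsin. Cells were seeded at 50,000 per well in DMEM+FCS with TNFα (10 nM) and incubated 20 hrs at 37°C, 5% CO2. Medium was then changed to serum-free DMEM, cells were treated for 2 hrs, and PGJ in the medium was measured by ELISA. DMSO was the vehicle control.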

[2] = tested on: RAW264.7; assay: Antiinflammatory activity in TNFalpha-stimulated mouse RAW264.7 cells assessed as reduction in cell count at 3 uM after 20 hrs relative to control; assay type: functional; set-up: scale not given: the % may be the effect or the level left
How it was run: (§2)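 RAW264.7 cells were kept in DMEM/10% FBS and subcultured by scraping. They were plated at 50,000 per well with TNFα (10 nM) for 20 hrs at 37°C, 5% CO2, then switched to serum-free DMEM for 2 hrs of treatment. Cell numbers were compared with the vehicle control.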

[3] = tested on: RAW264.7; assay: Antiinflammatory activity in TNFalpha-stimulated mouse RAW264.7 cells assessed as reduction in cell count at 10 uM after 20 hrs relative to control; assay type: functional; set-up: scale not given: the % may be the effect or the level left; how it was run: as §2
[4] = tested on: RAW264.7; assay: Antiinflammatory activity in TNFalpha-stimulated mouse RAW264.7 cells assessed as reduction in cell count at 1 uM after 20 hrs relative to control; assay type: functional; set-up: scale not given: the % may be the effect or the level left; how it was run: as §2
[5] = tested on: RAW264.7; assay: Antiinflammatory activity in TNFalpha-stimulated mouse RAW264.7 cells assessed as PGJ level at 0.3 uM after 20 hrs by ELISA; assay type: functional; how it was run: as §1
[6] = tested on: RAW264.7; assay: Antiinflammatory activity in TNFalpha-stimulated mouse RAW264.7 cells assessed as PGJ level at 10 uM after 20 hrs by ELISA; assay type: functional; how it was run: as §1
[7] = tested on: RAW264.7; assay: Antiinflammatory activity in TNFalpha-stimulated mouse RAW264.7 cells assessed as PGJ level at 1 uM after 20 hrs by ELISA; assay type: functional; how it was run: as §1
[8] = tested on: RAW264.7; assay: Cytotoxicity in mouse RAW264.7 cells assessed as decrease in cell viability at 0.3 to 10 uM after 20 hrs; assay type: cell-based; conditions: raw264.7, 20 h
[9] = tested on: RAW264.7; assay: Antiinflammatory activity in TNFalpha-stimulated mouse RAW264.7 cells assessed as reduction in cell count at 0.3 uM after 20 hrs relative to control; assay type: functional; set-up: scale not given: the % may be the effect or the level left; how it was run: as §2
[10] = tested on: RAW264.7; assay: Antiinflammatory activity in TNFalpha-stimulated mouse RAW264.7 cells assessed as cell count at 0.3 uM after 20 hrs relative to control; assay type: functional; how it was run: as §2
[11] = tested on: Mus musculus; assay: Antiinflammatory activity in mouse peritonitis model assessed as accumulation of PGJ per 10^3 peritoneal cells at 0.3 to 20 mg/kg, po after 3 hrs by ELISA; assay type: functional, organism-based
How it was run: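 Mice were dosed by mouth in safflower oil (0.3–20 mg/kg); the safflower oil vehicle served as control. After 30 min they received 1 ml of 8% thioglycollate medium i.p. Peritoneal cells were harvested, cultured for 18 hrs, and PGJ in the medium was measured by ELISA. N=4.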

[12] = tested on: RAW264.7; assay: Antiinflammatory activity in TNFalpha-stimulated mouse RAW264.7 cells assessed as PGJ level at 2.5 uM after 20 hrs by ELISA; assay type: functional; how it was run: as §1
[13] = tested on: RAW264.7; assay: Antiinflammatory activity in TNFalpha-stimulated mouse RAW264.7 cells assessed as PGJ level at 0.5 uM after 20 hrs by ELISA; assay type: functional; how it was run: as §1
[14] = tested on: Mus musculus; assay: Antiinflammatory activity in po dosed mouse peritonitis model assessed as inhibition of thiglycollate-induced migration of leukocytes into the peritoneal cavity administered 30 mins prior to thiglycollate-challenge; assay type: functional
How it was run: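 Oral doses of 0.3–20 mg/kg in safflower oil were given to mice; controls received safflower oil. Thirty minutes later, 1 ml of sterile-filtered 8% thioglycollate medium was injected i.p. After 3 hrs, peritoneal cells were harvested, erythrocytes were lysed for 2 min, cells were resuspended in PBS/BSA, and differential leukocyte counts were made. N=8.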

[15] = tested on: RAW264.7; assay: Antiinflammatory activity in TNFalpha-stimulated mouse RAW264.7 cells assessed as PGJ level at 5 uM after 20 hrs by ELISA; assay type: functional; how it was run: as §1

| SMILES | Activity [1] | Activity [2] | Activity [3] | Activity [4] | Activity [5] | Activity [6] | Activity [7] | Activity [8] | Activity [9] | Activity [10] | Activity [11] | Activity [12] | Activity [13] | ED50 [14] | Activity [15] |
| --- | --- | --- | --- | --- | --- | --- | --- | --- | --- | --- | --- | --- | --- | --- | --- |
| CCCCC/C=C\C/C=C\CCCCCCCC(=O)N[C@@H](C)C(=O)O | <16 pg/mL | 68.5% | 55.5% | 74.3% | <16 pg/mL | 30.3 pg/mL | <16 pg/mL | Non-toxic | 55.6% |  |  |  |  |  |  |
| CCCCC/C=C\C/C=C\CCCCCCCC(=O)N[C@H](C)C(=O)O | 233 pg/mL | 33.9% | 30.5% | 65.9% | <16 pg/mL | 1580 pg/mL | 18 pg/mL | Non-toxic |  | 136% |  |  |  |  |  |
| CCCCC/C=C\C/C=C\CCCCCCCC(=O)NCC(=O)O [LINOLEOYL GLYCINE] |  |  |  |  |  | 7315 pg/mL | 177 pg/mL |  |  |  | Active | 1843 pg/mL | <16 pg/mL | < 0.3 mg/kg | 3907 pg/mL |
| CCCCC/C=C\C/C=C\C/C=C\C/C=C\CCCC(=O)NCC(=O)O [ARACHIDONOYL GLYCINE] |  |  |  |  |  | 6847 pg/mL | <16 pg/mL |  |  |  |  |  |  |  |  |

Reference: ChEMBL document CHEMBL1938392, “N-Amino acid linoleoyl conjugates: anti-inflammatory activities” (Bioorg Med Chem Lett, 2012)
